# Assay results collected from several papers.
# Lines come from different studies, so protocols differ.
# Ptgs2: Prostaglandin G/H synthase 2 (Ptgs2, Mus musculus, UniProt Q05769)
# P2RX7: P2X purinoceptor 7 (P2RX7, Homo sapiens, UniProt Q99572)
# gag-pol integrase: Gag-Pol polyprotein, integrase (gag-pol, Human immunodeficiency virus 1, UniProt P12497)
# IDE: Insulin-degrading enzyme (IDE, Homo sapiens, UniProt P14735)
# MMP1: Interstitial collagenase (MMP1, Homo sapiens, UniProt P03956)
# MET: Hepatocyte growth factor receptor (MET, Homo sapiens, UniProt P08581)
SMILES,target,effect on,mode,technique,notes,IC50
Cc1ccc(/C=C2\C=C(CC(=O)O)c3cc(F)ccc32)cc1,Ptgs2,enzyme activity,inhibitor,,,~26000 nM
Sc1nnc(-c2cc(-c3ccccc3)nc3ccccc23)o1,P2RX7,calcium signal,antagonist,,,7270 nM
CC1(COc2ccc(CC3SC(=O)NC3=O)cc2)CCCCC1 (centres unmarked),"Peroxisome proliferator-activated receptor alpha (PPARA, Homo sapiens, UniProt Q07869)",ligand displacement,,TR-FRET,,377000 nM
CCC[C@H](NC(=O)C1CN(C)C1)c1ncc(-c2cc3ccccc3nc2OC)[nH]1,"Histone deacetylase 3 (HDAC3, Homo sapiens, UniProt O15379)",enzyme activity,inhibitor,fluorescence,,160 nM
O=C(Nc1ccccc1OS(=O)(=O)c1ccc([N+](=O)[O-])cc1)c1ccc2ncccc2c1,P2RX7,calcium signal,antagonist,,,1810 nM
CC/C=C\C/C=C\C/C=C\C/C=C\C/C=C\CCCC(=O)O,"DNA polymerase beta (Rattus norvegicus, UniProt P06766)",enzyme activity,inhibitor,,,88500 nM
O=C(O)[C@H](Cc1ccc2ccccc2c1)NC(=O)C1(c2ccc(F)cc2)CCN(S(=O)(=O)c2ccccc2)CC1,gag-pol integrase,enzyme activity,inhibitor,TR-FRET,,150000 nM
COC(=O)[C@H](Cc1c[nH]cn1)NC(=O)CN(CC(=O)O)Cc1ccncc1,IDE,enzyme activity,inhibitor,fluorescence,,6300 nM
NC(=O)NCCC[C@@H](NS(=O)(=O)c1ccc(OCc2cc(Br)cc(Br)c2)cc1)C(=O)NO,MMP1,enzyme activity,inhibitor,fluorescence,,> 500000 nM
CN(C)C(=O)[C@H](Cc1c[nH]cn1)NC(=O)CN(CC(=O)O)Cc1ccccc1,IDE,enzyme activity,inhibitor,fluorescence,,6900 nM
Cc1cc(Oc2ccc(NC(=O)c3sc(-c4ccccn4)nc3C)cc2F)c2nncn2n1,MET,enzyme activity,inhibitor,mobility shift,,900 nM
CC(C)C[C@H](CC(=O)NO)C(=O)N[C@@H](Cc1ccccc1)C(=O)NCCN1CCOCC1,MMP1,enzyme activity,inhibitor,absorbance,,3 nM
CC(C)C[C@H](NC(=O)[C@H](Cc1ccccc1)NC(=O)[C@H](Cc1ccc(O)cc1)NC(=O)CNC(=O)[C@H](CCCNC(=N)N)NC(=O)[C@H](CO)NC(=O)[C@H](CCC(N)=O)NC(=O)[C@H](CO)NC(=O)[C@H](C)NC(=O)[C@H](Cc1ccccc1)NC(=O)[C@@H]1CCCN1C(=O)[C@H](CO)NC(=O)[C@H](CCC(N)=O)NC(=O)[C@H](Cc1ccccc1)NC(=O)[C@H](CCC(=O)O)NC(=O)[C@H](CCC(=O)O)NC(=O)[C@H](CC(=O)O)NC(=O)[C@@H](NC(=O)[C@H](CCCNC(=N)N)NC(=O)[C@@H](N)Cc1ccccc1)C(C)C)C(=O)N[C@@H](Cc1ccccc1)C(=O)N[C@@H](CCCNC(=N)N)C(=O)N1CCC[C@H]1C(=O)N[C@@H](CCCNC(=N)N)C(=O)N[C@@H](CC(N)=O)C(N)=O,"Neuromedin-U receptor 2 (NMUR2, Homo sapiens, UniProt Q9GZQ4)",ligand displacement,,radioligand,cell membranes,0.22 nM
CNCCCC(c1ccccc1)(c1ccccc1)c1ccccc1,"Kinesin-like protein KIF11 (KIF11, Homo sapiens, UniProt P52732)",ATPase activity,inhibitor,,,386 nM
COC(=O)[C@H](Cc1c[nH]cn1)NC(=O)CN(CCCc1ccccc1)CC(=O)O,IDE,enzyme activity,inhibitor,fluorescence,,1000 nM
Cc1nc2ccc(Br)cc2c(-c2ccc(Cl)cc2)c1C(OC(C)(C)C)C(=O)O (centres unmarked),gag-pol integrase,enzyme activity,inhibitor,TR-FRET,,120 nM
CCCCCCCCCCC[C@@H](C[C@@H]1OC(=O)[C@H]1CCCCCC)OC(=O)[C@H](CC(C)C)NC=O,"Lysosomal acid lipase/cholesteryl ester hydrolase (LIPA, Homo sapiens, UniProt P38571)",enzyme activity,inhibitor,,,168 nM
O=C(Nc1cc(-c2ccc(Cl)cc2)[nH]n1)c1cccnc1,"crk3 (Leishmania mexicana, UniProt O15851)",enzyme activity,inhibitor,radiometric,,2400 nM
Nc1ncnc2c1c(COc1cccc(Cl)c1)nn2C1CCOCC1,"TGF-beta receptor type-1 (TGFBR1, Homo sapiens, UniProt P36897)",cell-free assay,,TR-FRET,,820 nM
CC[C@H](C)[C@H](NC(C)=O)C(=O)N[C@@H](CCC(=O)O)C(=O)N[C@H](C(=O)N[C@H](C=O)CC(=O)O)[C@@H](C)O,"Caspase-1 (CASP1, Homo sapiens, UniProt P29466)",enzyme activity,inhibitor,,,17.3 nM
Cc1ccc(C(=O)Nc2ccc(Oc3cc4cnn(C)c4cc3-c3cn[nH]c3)c(F)c2)c(=O)n1-c1ccc(F)cc1,"Macrophage colony-stimulating factor 1 receptor (CSF1R, Homo sapiens, UniProt P07333)",enzyme activity,inhibitor,radiometric,,32 nM
O=C(O)CN(CCCc1ccccc1)CC(=O)N[C@@H](Cc1c[nH]cn1)C(=O)NCc1ccccc1,IDE,enzyme activity,inhibitor,fluorescence,,400 nM
Cc1cc(Oc2ccc(NC(=O)c3sc(-c4ccccc4)nc3C)cc2F)c2nncn2n1,MET,enzyme activity,inhibitor,mobility shift,,630 nM
COC(=O)[C@H](Cc1c[nH]cn1)NC(=O)CN(CC(=O)O)Cc1ccc(C(C)(C)C)cc1,IDE,enzyme activity,inhibitor,fluorescence,,2900 nM
CC(C(=O)O)c1cccc(C(=O)c2ccccc2)c1 (centres unmarked),Ptgs2,enzyme activity,inhibitor,,,720 nM
O=C(Nc1ccccc1OS(=O)(=O)c1cccs1)c1ccc2ncccc2c1,P2RX7,calcium signal,antagonist,,,2480 nM
Cc1noc([C@H](Cc2c[nH]cn2)NC(=O)CN(CCCc2ccccc2)CC(=O)O)n1,IDE,enzyme activity,inhibitor,fluorescence,,500 nM
CNC(=O)c1cc2c(Oc3ccc(NC(=O)C4(C(=O)Nc5ccc(F)cc5)CC4)cc3)ccnc2cc1OC,"Hepatocyte growth factor receptor (MET, Homo sapiens, UniProt P08581, Y1230D)",enzyme activity,inhibitor,radiometric,,9 nM
CC(C)(C)OC(=O)[C@H](Cc1c[nH]cn1)NC(=O)CN(CCCc1ccccc1)CC(=O)O,IDE,enzyme activity,inhibitor,fluorescence,,400 nM
CN1CCN(c2ccc(Nc3ncc4cc(C#N)c(=O)n(C5CCCC5)c4n3)cc2)CC1,"Serine/threonine-protein kinase Nek9 (NEK9, Homo sapiens, UniProt Q8TD19)",enzyme activity,inhibitor,,,399 nM
COC(=O)[C@H](Cc1c[nH]cn1)NC(=O)CN(CC(=O)O)Cc1ccc(F)cc1,IDE,enzyme activity,inhibitor,fluorescence,,2500 nM
CCCN(CCC)S(=O)(=O)c1ccc(-c2n[nH]c(=S)o2)cc1,P2RX7,calcium signal,antagonist,,,6110 nM
Cc1cnc(-c2ccc(-c3ccc(NC(=O)Nc4c(F)cc(F)cc4F)cc3F)c3c2C(=O)NC3)[nH]1,"Serine/threonine-protein kinase 4 (STK4, Homo sapiens, UniProt Q13043)",enzyme activity,inhibitor,,,2.1 nM
CC(C)(C)n1nc(-c2ccc3nc(OC4CC4)ccc3c2)c(C(N)=O)c1N,"Tyrosine-protein kinase JAK3 (JAK3, Homo sapiens, UniProt P52333)",cell-free assay,,,,> 10000 nM
C[C@H]1C[C@@H](N2C(=N)N[C@](C)(c3cccc(Nc4ccc(C5CC5)nc4)c3Cl)CC2=O)CCO1,"Potassium voltage-gated channel subfamily A member 5 (KCNA5, Homo sapiens, UniProt P22460)",ion current,inhibitor,patch clamp,,4620 nM
